High-throughput results from PubChem BioAssay.
Rows were chosen to be rich in hits. Some 2% of all compounds tested hit in one or more screens of this group.
dFosB activator: enhances mouse delta FosB homodimer DNA binding; purified delta FosB, TAMRA-CDK5 oligo fluorescence polarization; percent of positive-control signal above neutral wells; activation, % at 25 µM; 0.99% of 340,000 active;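 active = mean activation above about 17%, with every replicate also reaching it, limit read from the data, passing the limit was not always enough; inconclusive = only one of the two conditions met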
Target sequence (P13346 whole entry, looked up): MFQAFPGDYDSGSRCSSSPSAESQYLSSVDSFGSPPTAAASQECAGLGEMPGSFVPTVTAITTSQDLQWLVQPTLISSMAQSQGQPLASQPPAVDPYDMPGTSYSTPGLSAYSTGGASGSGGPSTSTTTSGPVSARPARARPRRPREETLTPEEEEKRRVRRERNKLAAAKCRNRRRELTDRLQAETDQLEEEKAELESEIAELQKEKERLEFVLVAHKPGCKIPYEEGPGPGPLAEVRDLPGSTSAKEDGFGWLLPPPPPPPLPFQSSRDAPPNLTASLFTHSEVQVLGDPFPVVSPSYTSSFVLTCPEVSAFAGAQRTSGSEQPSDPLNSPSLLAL
S100A4 inh HTS: S100A4-myosin IIA interaction inhibition. P26447. inhibition, % at 10.7 µM. AID 652163. S100A4/TAMRA-MyoIIA peptide fluorescence polarization. 0.14% of 360,000 active;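 active = mean inhibition of at least 70% across replicates, with every replicate also reaching that level; inconclusive = mean inhibition reaches 70% but some replicates fall short; inactive = mean inhibition below 70%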
Target sequence (P26447 whole entry, looked up): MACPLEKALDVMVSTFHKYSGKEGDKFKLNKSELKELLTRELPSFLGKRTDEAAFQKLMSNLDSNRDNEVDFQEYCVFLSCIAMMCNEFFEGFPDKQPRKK
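Compound dosing: one dose per compound; test system: human S100A4 monomer with TAMRA-labelled myosin IIA peptide; probe or stimulus: TAMRA-labelled myosin IIA heavy-chain peptide probe, 5 nM; medium: HEPES buffer with Ca2+, pH 7.2; schedule: 5 min incubation before reading; benchmarks: neutral control DMSO, positive control TFP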
CAL PDZ FP-1: CAL PDZ (human) peptide binding inhibition; Q9HD26; purified CAL PDZ, TMR-peptide fluorescence polarization, 1 h; 0.92% of 300,000 active; AID 602252; inhibition, % at 24.9 µM;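 active = mean inhibition of at least 30% with at least half of replicates also reaching 30%; inconclusive = no clear call, values can overlap the other calls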;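 note: 0% = DMSO neutral control and 100% = excess unlabeled competitor peptide PRC23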
CAL PDZ FP-2: blocks peptide binding to human CAL PDZ domain; Q9HD26; purified CAL PDZ, TMR-peptide fluorescence polarization, 1 h; inhibition, % at 20 µM; 0.02% of 330,000 active;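 active = highest replicate inhibition of at least 40%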;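 note: plate controls were DMSO neutral control wells for no effect and unlabeled competitor peptide control wells for full effect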
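System: purified tagged CAL PDZ domain construct (CerCALP). Schedule: 1 h incubation at room temperature before polarization reading. Medium: 25 mM sodium phosphate pH 7.4, 150 mM NaCl, TCEP, IgG, Thesit. Read-out: percent inhibition from loss of millipolarization. Measured by: FP readout, S and P plane fluorescence. Probe or stimulus: fluorescent TMR peptide probe.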
CDK5 inh: inhibitors of human CDK5/p35 kinase | Q00535+Q15078 | Recombinant CDK5/p35, ADP-Glo luminescence, 60 min | inhibition, % at 10 µM | 0.01% of 330,000 active;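 active = highest replicate inhibition of at least 50% and at least 75% of replicates reaching 50%; inconclusive = only one of the two criteria met; inactive = both criteria failed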;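 note: plate controls were DMSO neutral control for no effect and GW8510 at 10 µM for full effect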
C2C12 statin: suppression of simvastatin myotoxicity | C2C12 myotubes + simvastatin, ATP luminescence, 48 h; scaled: DMSO 0, geranylgeraniol control 100 | rescue of ATP level, % at 7.49 µM | 0.78% of 330,000 active | AID 602340;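 active = mean ATP rescue above about 67%, or every replicate alone reaching that limit, limit read from the data, passing the limit was not always enough; inconclusive = no clear call, values can overlap the other calls; inactive = mean under the limit and some replicate under it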;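 note: myotubes were challenged with 10 µM simvastatin during compound exposure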
Starred values were filed as active, the others as inactive; ? = inconclusive; / = no result shown; + = active, no number.

SMILES	dFosB activator	S100A4 inh HTS	CAL PDZ FP-1	CAL PDZ FP-2	CDK5 inh	C2C12 statin
CC(=O)Nc1ccc2c(c1)C(=O)N(c1ccc(C)cc1)C2=O	-7.6	/	2.1	-1.5	0.0	76.6*
C[C@H]1CN([C@@H](C)CO)C(=O)CCCn2cc(nn2)CO[C@H]1CN(C)S(=O)(=O)c1ccc(Oc2ccccc2)cc1	/	5.7	/	/	/	39.9
CCOC(=O)CCCCC(=O)c1[nH]c(=O)[nH]c1CSc1nc(C)cc(=O)[nH]1	0.6	-4.1	-4.1	-1.3	3.4	0.1
COC(=O)C1(N2CC3=C[C@@H]([C@@H](O)Cc4ccccc4)n4c(=O)n(C)c(=O)n4[C@@H]3[C@@H](C3CC3)O2)CCCC1	/	6.0	/	/	/	/
CC(Cc1ccccc1)N/C=C1\CC(=O)NC1=O (stereo unspecified)	-11.3	/	/	-0.6	2.6	79.7*
O=C(CN1C(=O)NC2(CCCC2)C1=O)N1CCN(C(=O)c2ccco2)CC1	-5.0	/	/	-1.2	2.2	11.7
CC(=O)N(C)c1ccc(N=Nc2c(C)[nH]n(C(N)=S)c2=O)cc1	-0.2	2.2	-6.6	-0.8	0.7	/
Cc1ccc(Cn2c(SCC(=O)Nc3cc(C)on3)nc3ccccc3c2=O)cc1	65.3*	/	-4.2	-1.7	1.0	10.4
CCC(Sc1nc(C)cc(C)n1)C(=O)NC1=NN=C(c2ccc(C)cc2)CS1 (stereo unspecified)	-9.8	-3.4	/	-1.3	0.8	83.2*
COc1ccc(C(=O)Nc2cccc(-c3nnc(-c4ccco4)o3)c2)cc1	-45.4	/	0.1	-5.8	1.6	-1.4
CN1C(=O)c2cc(NC(=O)c3ccccc3Cl)ccc2OC[C@H]2O[C@H](CC(=O)NCC(F)(F)F)CC[C@H]21	/	-1.3	/	/	/	1.5
COc1cc(OC)cc(C(=O)OC(C)C(=O)NC2CCCc3ccccc32)c1 (stereo unspecified)	1.2	-1.6	61.2*	-0.4	-0.3	20.9
C[C@@H]1CN([C@@H](C)CO)C(=O)Cc2cc(NC(=O)Nc3cccc4ccccc34)ccc2O[C@@H]1CN(C)Cc1ccc(C(F)(F)F)cc1	1.9	-3.6	-3.3	-0.6	-1.1	97.6*
N#Cc1ccc(OCC(=O)N2CCN(S(=O)(=O)c3ccc(Cl)s3)CC2)cc1	-6.5	-10.5	0.6	-0.5	-0.1	1.2
Cc1ccc2cc(C#N)c(N3CCN(C(=O)c4cccs4)CC3)nc2c1	-8.2	-1.0	/	-1.5	1.5	-7.0
CCOCCN1CCN(c2c(CC)c(C)nc3cc(-c4cc(OC)cc(OC)c4)nn23)CC1	-14.6	/	-2.7	-3.0	0.7	98.9*
CCOC(=O)c1cnc2ccc(OCC)cc2c1N1CCN(c2ccccc2)CC1	-12.0	/	4.5	-0.6	1.3	80.7*
COc1ccc(NC(=O)NNC(=O)COc2ccc3ccccc3c2)cc1OC	-28.5	2.8	1.3	0.4	0.2	-7.0
COc1ccc(C(=O)NCc2nnc(SCC(=O)Nc3ccccc3F)o2)cc1	-0.4	-2.8	-0.9	-1.0	-5.2	0.7
CCC(=O)c1ccc(OCC(=O)O)cc1	-0.4	/	-1.1	-0.2	1.7	106.8*
O=C1Nc2ccccc2-n2nnnc2C1N1CCN(c2ccc(C(F)(F)F)cn2)CC1 (stereo unspecified)	/	12.1	/	/	/	/
CCOc1cc(N(CC)CC)ccc1/C=C(/C#N)c1nc2ccccc2[nH]1	-12.3	/	43.0*	1.0	-0.4	-59.5
CC(C)n1c(SCC(=O)Nc2nc3c(s2)CCCC3)nc2c1c(=O)n(C)c(=O)n2C	-2.0	/	-3.1	-3.6	-0.9	98.7*
CN1CCN(c2oc(Cc3cccc4ccccc34)nc2C#N)CC1	-0.8	2.7	-2.2	-2.7	2.1	/
Cc1ccc(NC(=O)c2ccc(F)cc2)nc1	0.4	1.0	0.2	-2.4	0.0	/
SMILES	dFosB activator	S100A4 inh HTS	CAL PDZ FP-1	CAL PDZ FP-2	CDK5 inh	C2C12 statin
Cc1ccc(C)c(OCC(O)CN2CCC(C)CC2)c1C (stereo unspecified)	1.6	/	/	-0.2	-0.1	110.5*
CN(C)c1cccc(C(=O)OCC(=O)Nc2ccccc2-c2ccccc2)c1	-0.1	/	-4.0	0.2	-0.8	/
CC(=O)C1=C(C)NC(=S)NC1c1cc([N+](=O)[O-])ccc1O (stereo unspecified)	-0.9	-1.7	64.5*	2.4	1.9	37.7
O=C(Nc1c(C(=O)N2CCOCC2)cnn1-c1ccccc1)c1ccc([N+](=O)[O-])cc1	-4.9	8.4	-3.7	-2.3	-0.8	5.5
Cc1nc(SCc2c(F)cccc2Cl)n[nH]1	-10.8	/	/	-2.4	-0.4	-29.0
Oc1ccccc1C=NNc1nc2ccccc2s1	-4.7	-2.2	/	-0.4	0.1	6.2
O=C(COC(=O)CN1C(=O)c2ccccc2C1=O)Nc1ccc(S(=O)(=O)N2CCCC2)cc1	-1.4	/	35.4*	/	-1.2	7.2
CCN(CC)C(=O)COc1ccc(N(C)S(=O)(=O)c2ccc(NC(C)=O)cc2)cc1	-4.8	-0.9	71.3*	-0.5	0.5	-5.3
CN(C(=O)c1cc2ccccc2oc1=O)C1(C)CCS(=O)(=O)C1 (stereo unspecified)	0.0	-3.2	47.4*	-0.8	-0.3	3.9
COc1cc(C(CC(=O)Nc2ccccn2)N2Cc3ccccc3C2=O)cc(OC)c1OC (stereo unspecified)	-7.0	-2.9	-3.8	/	1.3	4.5
COc1ccc(Cl)cc1NS(=O)(=O)c1cc(Cl)ccc1OC	-8.5	3.4	-1.2	1.2	0.0	14.2
C#CCOCCOCCOCCNc1nc(N2CCN(C(=O)[C@H](CCC(=O)O)n3cc(C(N)CC(C)C)nn3)CC2)nc(N2CCN(C(=O)[C@H](Cc3cc4ccccc4[nH]3)n3cc(C(N)[C@H](C)CC)nn3)CC2)n1 (stereo partly specified)	9.3	/	2.0	-0.1	1.8	3.4
COC(=O)c1ccc(CSc2nnc3nc(C)cc(C)n23)cc1	-7.3	-3.3	33.3*	-0.7	0.2	/
COc1ccccc1CNc1ncnc2c1nnn2Cc1ccccc1	-9.9	/	1.1	-1.0	-0.6	125.8*
O=c1oc2cc(OCc3ccc(F)cc3F)ccc2cc1-c1ccccn1	3.8	/	-1.3	-0.1	-1.9	129.5*
O=C(CCl)NC1CCCc2ccccc21 (stereo unspecified)	-4.1	-1.7	0.6	-0.1	-4.2	/
O=C(Nc1c(F)cc(F)cc1Br)c1cc(-c2ccccc2)on1	?	-0.2	80.4*	-1.1	-0.6	-4.5
Cc1c(NC(=O)c2cc(-c3ccccc3)on2)c(=O)n(-c2ccccc2)n1C	-12.0	6.3	-0.8	-2.0	0.7	-8.5
COC(=O)C1=C(C)NC(C)=C(C(=O)OC)C1c1ccco1	0.1	1.7	91.3*	-1.7	1.0	/
O=C(Nc1ccc(N2CCCCC2)cc1)c1ccccc1	-10.0	/	-6.3	-1.7	-1.7	-72.3
